pKi: −log10 of the molar value.
Tests used:
[1] = system: A549; experiment: Tested for cytotoxicity towards A549 cell line (human lung carcinoma); Not active; format: functional, cell-based
[2] = system: MCF7; experiment: Tested for cytotoxicity towards MCF-7 cell line (human breast cancer); Not active; format: functional, cell-based
[3] = target: T1, Estrogen receptor (Homo sapiens, UniProt P03372); experiment: Binding affinity for estrogen receptor (ER) alpha of MCF-7 cell cytosol incubated with 2 nM [3H]estradiol; format: cell-based
T1 sequence (P03372 whole entry): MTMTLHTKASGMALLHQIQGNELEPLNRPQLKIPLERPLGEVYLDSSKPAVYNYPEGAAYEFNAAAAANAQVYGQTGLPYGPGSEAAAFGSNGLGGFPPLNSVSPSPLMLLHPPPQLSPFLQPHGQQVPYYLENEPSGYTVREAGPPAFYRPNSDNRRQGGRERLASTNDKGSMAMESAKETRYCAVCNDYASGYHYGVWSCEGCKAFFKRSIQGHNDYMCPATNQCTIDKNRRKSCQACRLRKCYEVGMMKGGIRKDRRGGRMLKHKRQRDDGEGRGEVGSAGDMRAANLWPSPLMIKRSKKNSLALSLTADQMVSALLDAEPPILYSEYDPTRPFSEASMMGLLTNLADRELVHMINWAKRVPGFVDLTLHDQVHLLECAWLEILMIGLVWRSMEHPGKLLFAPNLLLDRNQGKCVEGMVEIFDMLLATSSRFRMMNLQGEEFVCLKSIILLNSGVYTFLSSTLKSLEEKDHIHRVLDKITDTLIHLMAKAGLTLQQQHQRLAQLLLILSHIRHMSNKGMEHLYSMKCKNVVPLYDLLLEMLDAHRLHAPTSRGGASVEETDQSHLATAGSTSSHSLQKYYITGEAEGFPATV
Summary of the method: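 Cytosol from MCF-7 cells, which express only the ERα isoform, incubated with 2 nM [3H]-estradiol and unlabeled ligand at eight concentrations from 10 nM to 10 µM. IC50 derived by iterative curve fitting, and Ki calculated using a Kd of 0.1 nM.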

[4] = system: T47D; experiment: Tested for cytotoxicity towards T47D cell line (human breast cancer); Not active; format: functional, cell-based
[5] = target: T2, Aryl hydrocarbon receptor (Oryctolagus cuniculus, UniProt O02747); experiment: Binding affinity for aryl hydrocarbon receptor (AhR) of rabbit liver cytosol incubated with 0.2 nM [3H]-TCDD; Antagonist
T2 sequence (O02747 whole entry): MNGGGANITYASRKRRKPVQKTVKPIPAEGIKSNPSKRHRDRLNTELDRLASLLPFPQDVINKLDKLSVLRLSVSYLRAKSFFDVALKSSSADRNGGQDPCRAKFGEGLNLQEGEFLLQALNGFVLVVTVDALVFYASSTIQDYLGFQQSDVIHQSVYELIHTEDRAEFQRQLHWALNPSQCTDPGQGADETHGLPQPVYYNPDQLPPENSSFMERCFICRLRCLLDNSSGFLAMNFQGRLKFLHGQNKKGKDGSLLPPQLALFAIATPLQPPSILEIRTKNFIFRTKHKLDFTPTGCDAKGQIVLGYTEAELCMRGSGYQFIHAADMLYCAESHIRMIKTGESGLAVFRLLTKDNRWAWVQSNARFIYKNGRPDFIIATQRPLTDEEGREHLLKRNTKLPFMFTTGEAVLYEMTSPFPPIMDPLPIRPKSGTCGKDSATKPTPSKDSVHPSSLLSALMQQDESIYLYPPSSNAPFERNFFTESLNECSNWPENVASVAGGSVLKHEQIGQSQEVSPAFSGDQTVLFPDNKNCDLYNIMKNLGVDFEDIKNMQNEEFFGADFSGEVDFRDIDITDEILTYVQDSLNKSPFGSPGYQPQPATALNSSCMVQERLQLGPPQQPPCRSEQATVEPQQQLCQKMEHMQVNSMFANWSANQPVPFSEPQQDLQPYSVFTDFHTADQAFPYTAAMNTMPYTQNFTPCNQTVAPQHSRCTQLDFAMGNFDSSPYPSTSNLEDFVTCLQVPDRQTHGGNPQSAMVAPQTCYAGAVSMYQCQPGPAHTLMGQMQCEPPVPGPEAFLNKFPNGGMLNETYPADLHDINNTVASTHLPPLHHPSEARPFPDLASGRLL
Summary of the method: (§1)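 Rabbit liver cytosol incubated with 0.2 nM [3H]-TCDD plus unlabeled ligand at 12 concentrations spanning 0.1 nM to 1 µM. Competitive displacement measured, and IC50 obtained by iterative curve fitting.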

[6] = system: T47D; experiment: Tested for cytotoxicity towards T47D cell line (human breast cancer); format: functional, cell-based
[7] = system: A549; experiment: Tested for cytotoxicity towards A549 cell line (human lung carcinoma); format: functional, cell-based
[8] = system: MCF7; experiment: Tested for cytotoxicity towards MCF-7 cell line (human breast cancer); format: functional, cell-based
[9] = target: T1, Estrogen receptor; experiment: Binding affinity for estrogen receptor (ER) alpha of MCF-7 cell cytosol incubated with 2 nM [3H]estradiol; Agonist; format: cell-based
Summary of the method: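 ERα-only cytosol from MCF-7 cells, incubated with 2 nM [3H]-estradiol and eight concentrations (10 nM–10 µM) of unlabelled ligand. IC50 came from iterative curve fitting, and Ki was calculated using Kd 0.1 nM. Agonist status: stimulation of ERE-driven luciferase in MELN reporter cells after 8 h, with or without 1 nM 17β-estradiol; luciferase activity was the read-out.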

[10] = target: T2, Aryl hydrocarbon receptor; experiment: Binding affinity for aryl hydrocarbon receptor (AhR) of rabbit liver cytosol incubated with 0.2 nM [3H]-TCDD; Agonist; summary of the method: as §1

## FC(F)(F)c1ccc(/C=C/c2cc(C(F)(F)F)cc(C(F)(F)F)c2)cc1
[1]
  Concentration: > 10 µM
[2]
  Concentration: > 10 µM
[3]
  pKi: < 4.00
[4]
  Concentration: > 10 µM
[5]
  pKi: 8.68

## CCCCOc1ccc(/C=C\c2cc(OC)cc(OC)c2)cc1
[3]
  pKi: < 4.00
[5]
  pKi: 7.37

## FC(F)(F)c1ccc(/C=C\c2cc(Cl)cc(Cl)c2)cc1
[1]
  Concentration: > 10 µM
[2]
  Concentration: > 10 µM
[3]
  pKi: < 4.00
[4]
  Concentration: > 10 µM
[5]
  pKi: 7.85

## COc1ccc(/C=C/c2cc(F)cc(F)c2)cc1
[1]
  Concentration: > 10 µM
[2]
  Concentration: > 10 µM
[3]
  pKi: < 4.00
[4]
  Concentration: > 10 µM
[5]
  pKi: 8.04

## COc1ccc(/C=C\c2cc(Cl)cc(Cl)c2)cc1
[1]
  Concentration: > 10 µM
[2]
  Concentration: > 10 µM
[3]
  pKi: < 4.00
[4]
  Concentration: > 10 µM
[5]
  pKi: 7.92

## COc1cc(/C=C\c2ccc(F)cc2)cc(OC)c1
[6]
  Concentration: > 10 µM
[7]
  Concentration: > 10 µM
[3]
  pKi: < 4.00
[8]
  Concentration: > 10 µM
[5]
  pKi: 7.02

## COc1cccc(/C=C/c2cc(Cl)cc(Cl)c2)c1
[1]
  Concentration: > 10 µM
[2]
  Concentration: > 10 µM
[3]
  pKi: < 4.00
[4]
  Concentration: > 10 µM
[5]
  pKi: 8.24

## COc1ccc(/C=C/c2cc(OC)cc(OC)c2)cc1 [TRISMETHOXYRESVERATROL]
[9]
  pKi: 6.58
[6]
  Concentration: < 100 µM
[7]
  Concentration: < 100 µM
[8]
  Concentration: < 100 µM
[5]
  pKi: 8.11

## Oc1ccc(/C=C/c2cc(O)cc(O)c2)cc1 [RESVERATROL]
[9]
  pKi: 6.11

## COc1cccc(/C=C\c2cc(Cl)cc(Cl)c2)c1
[1]
  Concentration: > 10 µM
[2]
  Concentration: > 10 µM
[3]
  pKi: < 4.00
[4]
  Concentration: > 10 µM
[5]
  pKi: 7.62

## Fc1ccc(/C=C/c2cc(F)cc(F)c2)cc1
[1]
  Concentration: > 10 µM
[2]
  Concentration: > 10 µM
[3]
  pKi: < 4.00
[4]
  Concentration: > 10 µM
[5]
  pKi: 8.42

## Clc1ccc(/C=C\c2cc(Cl)cc(Cl)c2)cc1
[6]
  Concentration: < 100 µM
[7]
  Concentration: < 100 µM
[3]
  pKi: < 4.00
[8]
  Concentration: < 100 µM
[5]
  pKi: 7.89

## FC(F)(F)c1cccc(/C=C\c2cc(Cl)cc(Cl)c2)c1
[1]
  Concentration: > 10 µM
[2]
  Concentration: > 10 µM
[3]
  pKi: < 4.00
[4]
  Concentration: > 10 µM
[5]
  pKi: 7.72

## FC(F)(F)c1ccc(/C=C\c2cc(C(F)(F)F)cc(C(F)(F)F)c2)cc1
[1]
  Concentration: > 10 µM
[2]
  Concentration: > 10 µM
[3]
  pKi: < 4.00
[4]
  Concentration: > 10 µM
[5]
  pKi: 7.22

## CCCCOc1ccc(/C=C/c2cc(OC)cc(OC)c2)cc1
[6]
  Concentration: > 10 µM
[7]
  Concentration: > 10 µM
[3]
  pKi: < 4.00
[8]
  Concentration: > 10 µM
[5]
  pKi: 7.70

## COc1ccc(/C=C\c2cc(OC)cc(OC)c2)cc1 [8Z-3,4',5-TRIMETHOXYSTILBENE]
[9]
  pKi: 6.88
[5]
  pKi: 7.12

## Fc1ccc(/C=C\c2cc(F)cc(F)c2)cc1
[1]
  Concentration: > 10 µM
[2]
  Concentration: > 10 µM
[3]
  pKi: < 4.00
[4]
  Concentration: > 10 µM
[5]
  pKi: 7.20

## CCOc1ccc(/C=C\c2cc(OC)cc(OC)c2)cc1
[9]
  pKi: 6.87
[6]
  Concentration: < 0.1 µM
[7]
  Concentration: < 0.1 µM
[8]
  Concentration: < 0.1 µM
[5]
  pKi: 7.19

## Clc1ccc(/C=C/c2cc(Cl)cc(Cl)c2)cc1
[1]
  Concentration: > 10 µM
[2]
  Concentration: > 10 µM
[3]
  pKi: < 4.00
[4]
  Concentration: > 10 µM
[5]
  pKi: 8.92

## CCOc1ccc(/C=C/c2cc(OC)cc(OC)c2)cc1
[9]
  pKi: 6.42
[6]
  Concentration: < 0.1 µM
[7]
  Concentration: < 0.1 µM
[8]
  Concentration: < 0.1 µM
[5]
  pKi: 8.30

## COc1ccc(/C=C\c2cc(F)cc(F)c2)cc1
[1]
  Concentration: > 10 µM
[2]
  Concentration: > 10 µM
[3]
  pKi: < 4.00
[4]
  Concentration: > 10 µM
[5]
  pKi: 7.66

## COc1cc(/C=C/c2ccc(F)cc2)cc(OC)c1
[6]
  Concentration: > 10 µM
[7]
  Concentration: > 10 µM
[3]
  pKi: < 4.00
[8]
  Concentration: > 10 µM
[5]
  pKi: 8.51

## FC(F)(F)c1cccc(/C=C/c2cc(Cl)cc(Cl)c2)c1
[1]
  Concentration: > 10 µM
[2]
  Concentration: > 10 µM
[3]
  pKi: < 4.00
[4]
  Concentration: > 10 µM
[5]
  pKi: 8.17

## COc1ccc(/C=C/c2cc(Cl)cc(Cl)c2)cc1
[1]
  Concentration: > 10 µM
[2]
  Concentration: > 10 µM
[3]
  pKi: < 4.00
[4]
  Concentration: > 10 µM
[5]
  pKi: 8.85

## FC(F)(F)c1ccc(/C=C/c2cc(Cl)cc(Cl)c2)cc1
[1]
  Concentration: > 10 µM
[2]
  Concentration: > 10 µM
[10]
  pKi: 9.70
[3]
  pKi: < 4.00
[4]
  Concentration: > 10 µM
